# Screening data as filed in PubChem.
# Only a selection was taken, and hits are over-represented in it overall.
# Mdm2 ligase inh – Mdm2 E3 ligase (human) inhibition; 210,000 tested, 0.11% active; cell-based MDM2 ubiquitination luciferase reporter, 2 h; 0 = plate control, 100 = twice control, blank-subtracted; signal enhancement, % at 5 µM; Q00987;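 active = signal enhancement of 30% or more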;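 note: luminescence tracks abundance of the self-degrading MDM2-luciferase fusion protein; higher signal means inhibition of MDM2 E3 ligase activity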
#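 Timing – 2 h compound exposure at 37 °C · Assay system – mammalian cells stably expressing self-ubiquitinating, self-degrading MDM2 E3–luciferase fusion · Amount – 2000 cells seeded into each well · Measure – % luminescence enhancement versus blank-corrected plate control mean · Measured by – SteadyLite luminescence, 15 min reagent step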
# S1P4 antag – antagonists of human S1P4 receptor | inhibition, % at 4.98 µM | 220,000 tested, 0.26% active | S1P4-expressing cells, antagonist mode, reporter read-out | O95977; in the data active = inhibition above about 29%;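 note: 0% = wells stimulated with agonist and 100% = vehicle wells without agonist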
# Target sequence (O95977 whole entry, looked up): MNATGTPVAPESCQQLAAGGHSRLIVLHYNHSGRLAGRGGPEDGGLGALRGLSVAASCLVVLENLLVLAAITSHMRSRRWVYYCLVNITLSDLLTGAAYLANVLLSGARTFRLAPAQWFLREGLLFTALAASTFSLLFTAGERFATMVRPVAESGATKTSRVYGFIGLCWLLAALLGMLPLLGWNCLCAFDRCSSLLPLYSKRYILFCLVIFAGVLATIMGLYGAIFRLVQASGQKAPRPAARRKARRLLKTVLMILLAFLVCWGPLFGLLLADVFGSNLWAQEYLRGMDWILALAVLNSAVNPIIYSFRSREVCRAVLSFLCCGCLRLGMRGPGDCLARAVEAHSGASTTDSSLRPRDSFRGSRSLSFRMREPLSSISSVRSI
# Lmaj promast – Leishmania major promastigote growth inhibition; Leishmania major promastigotes, resazurin fluorescence viability; inhibition, % at 10 µM; 200,000 tested, 9% active; AID 1063; in the data active = inhibition above about 50%;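 note: promastigotes grown with compound for 44 hours at 28 °C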
# S1P4 agonist – agonists of human S1P4 receptor | O95977 | S1P4-expressing cell line, agonist reporter assay | activation, % at 4.98 µM | 220,000 tested, 0.35% active | AID 1509; in the data active = activation above about 11%;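 note: 0% = DMSO vehicle and 100% = reference agonist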
# S1P3 antagonist – blocks the human S1P3 receptor; inhibition, % at 4.98 µM; CHO S1P3 NFAT-BLA reporter, FRET fluorescence, antagonist mode; 170,000 tested, 0.27% active;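 active = inhibition above the plate cutoff, the mean inhibition of test wells on that plate plus 3 SD, cut at about 28% in these data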;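 note: cells challenged with S1P at its EC80 of 0.8 µM; blue over green emission ratio from cleaved BLA substrate after 4 h stimulation; 0% = S1P-stimulated wells and 100% = unstimulated DMSO-only wells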
# * = called active by the depositor; x = no result shown.
SMILES,Mdm2 ligase inh,S1P4 antag,Lmaj promast,S1P4 agonist,S1P3 antagonist
Fc1ccccc1CNCCC(Cc1ccccc1)c1ccc2c(c1)OCO2 (stereo not given),-9,-11,66*,-2,-2
CCCn1c(CNc2ccc(Br)cc2)nc2ccccc21,-9,2,97*,0,12
CCCCN(CCCC)CC(O)COc1ccccc1C(=O)Nc1ccccc1 (stereo not given),4,7,91*,-1,-28
Cc1ccccc1C(OCCN(C)C)c1ccccc1 (stereo not given),0,-9,3,4,-2
Cc1cc(OCCCn2ccnc2)ccc1C(C)C,-3,-2,99*,0,4
Cc1ccc(C(C)C)c(OCC(=O)Nn2c(=O)[nH]c3ccccc3c2=O)c1,-14,-10,59*,1,-8
COc1ccc(-n2c(SCc3cn4c(C)cccc4n3)nc3ccccc3c2=O)cc1OC,3,-19,44,3,16
O=C(Nc1nc(COc2ccccc2)cs1)C12CC3CC(CC(C3)C1)C2,-9,15,100*,1,x
CS(=O)(=O)Nc1ccc(C(=O)Nc2ccc(S(=O)(=O)N3CCCC3)cc2)cc1,8,-19,-14,1,-10
CC1(CCc2ccc3c(c2)OCO3)NC(=O)c2ccccc2N1 (stereo not given),-2,4,100*,-3,-16
Cc1cc(N=Cc2c(O)n(-c3ccc(C)c(C)c3)c(=O)c3ccccc23)no1,0,-20,54*,2,8
c1cncc(-c2nc(N3CCOCC3)c3ccccc3n2)c1,-22,8,10,1,x
CNC(=O)CSc1nnc(-c2ccncc2)n1Cc1ccccc1,-4,-59,2,1,-17
CC(C)N(C(=O)c1sc2cc([N+](=O)[O-])ccc2c1Cl)C(C)C,-13,2,97*,-1,x
OC(CN1C2=NCCN2c2ccccc21)c1ccccc1 (stereo not given),2,-5,9,0,-5
COc1cccc(N=Nc2c(N)[nH]n3c(=O)cc(-c4ccccc4)nc23)c1,1,20,92*,2,x
O=C(Nc1nc(-c2cc3ccccc3o2)cs1)c1ccc(S(=O)(=O)N2CCCC2)cc1,-12,-3,23,5,-10
O=C(Cc1ccccc1)NCC(=O)OCC(=O)c1ccccc1Cl,-42,-22,93*,-1,-14
COc1cc(/C=C2\SC(=S)NC2=O)ccc1OS(=O)(=O)c1ccccc1,-13,-19,63*,0,-7
CC1(C)Cc2ccccc2C(NNC(=O)c2ccccc2)=N1,-20,9,-4,2,1
CCOC(=O)C1(CCOc2ccccc2)CCN(C(=O)c2ccc(-n3cccn3)cc2)CC1,-11,-12,17,-1,-9
O=C(O)/C=C\C(=O)NC1CCCCC1,-8,-2,-7,0,-7
CC1(C(=O)N(c2ccccc2)C(C(=O)NC2CCCC2)c2ccccn2)CC(=O)N=C2C=CC=CN21 (stereo not given),-13,7,-5,-2,-12
CS(=O)(=O)N(CC(=O)N1CCN(Cc2ccc3c(c2)OCO3)CC1)Cc1ccc(Cl)cc1,-26,-18,98*,-1,x
CCC1(C)Cc2ccccc2-c2[nH][nH]c(=O)c21 (stereo not given),-10,2,1,1,-8
SMILES,Mdm2 ligase inh,S1P4 antag,Lmaj promast,S1P4 agonist,S1P3 antagonist
CN(C)c1nc(Nc2ccccc2)nc(N(C)C)n1,-14,-18,39,2,x
CN(C)S(=O)(=O)c1cccc(-c2csc(N/N=C/c3ccco3)n2)c1,-19,-4,x,1,11
C(=N\Nc1nc2ccccc2[nH]1)/c1ccccc1,10,21,47,1,5
COc1cc(NC(=S)NC2CC2)c(OC)cc1Cl,5,-11,41,0,-15
CCOc1cccc(C(=O)NC(=S)Nc2ccc(Cl)cc2C(=O)O)c1,5,-4,-4,0,-6
C=C(C)C1CC=C(CN2CC(C)OC(C)C2)CC1 (stereo not given),-13,-20,88*,-1,x
COc1ccccc1C(=O)Nc1ccc2c(c1)nc1n2CCN(Cc2ccccc2)C1,5,-14,21,3,-4
O=C(Nc1cccc(-c2nnc(-c3ccco3)o2)c1)c1ccccc1,-24,4,3,2,-10
CC(C)(c1ccccc1)c1ccc(OCC(O)CNC2CCN(Cc3ccccc3)CC2)cc1 (stereo not given),-2,-6,101*,0,-4
COc1ccc(-c2[nH]c(-c3ccc(F)cc3)nc2SCC(=O)NC2CCCC2)cc1,x,-8,77*,1,0
CCc1ccc(-c2nc(CN3CCC(C(=O)N4CCN(c5ccccn5)CC4)CC3)c(C)o2)cc1,-15,10,84*,-2,-9
CCOc1cc(N2CCOCC2)c(OCC)cc1NC(=O)CN1C(=O)NC(Cc2ccccc2)C1=O (stereo not given),-9,-30,-4,12*,-7
N#CC(C#N)=C1C=CC=CN1/C(=C\c1ccco1)C(=O)c1ccc(Cl)cc1,-30,9,11,1,-5
CCN1CCN(Cc2cccc(Oc3ccccc3)c2)CC1,-22,6,97*,0,x
CCOC(=O)C1(CCOc2ccccc2)CCN(CCCn2cccn2)CC1,-13,4,79*,0,0
O=C(O)CC(c1cccc2ccccc12)n1cccc1 (stereo not given),x,-29,-4,-2,x
COc1ccc(-c2[nH]c(-c3cccc(OC)c3)nc2SCC(=O)NC2CCCC2)cc1,x,1,58*,3,7
NC(=S)N/N=C\c1c2ccccc2cc2ccccc12,-5,-16,15,4,-10
Cc1ccc(S(=O)(=O)n2nc(C)cc2C)cc1,-9,13,-1,-1,x
CNC(=O)Nc1cc(NC(=O)NC)cc(C(F)(F)F)c1,-5,-3,x,1,-9
CC1CCC2(CC1)NC(=O)N(CC(=O)NC(=O)Nc1ccc3c(c1)OCCO3)C2=O (stereo not given),0,-4,x,-1,11
O=C(COc1ccc(Cl)cc1Cl)N1CCCN(C(=O)COc2ccc(Cl)cc2Cl)CC1,-8,16,97*,3,x
Nc1ncnc(Sc2ccccc2)c1[N+](=O)[O-],4,-11,31,0,-4
COCCn1c(=NC(=O)c2ccc(S(=O)(=O)N3CCc4ccccc4C3)cc2)sc2cc(S(N)(=O)=O)ccc21,-10,9,99*,4,-6
Cc1c(CCC(=O)O)c(=O)oc2c(C)c(OCc3cc4c(cc3Cl)OCO4)ccc12,-5,2,x,2,3
CCN=C(NS(=O)(=O)c1ccc(Br)cc1)c1ccc(Cl)cc1,8,4,13,0,6
